Screening results: PubChem, several laboratories
GSTO1 counter – inhibitors of recombinant GSTO1, primary screen, counter-screen for RBBP9 inhibitor project, biochemical, fluorescence polarization | actives 1.1% (n = 300,000) | inhibition, % at 5.96 µM | Glutathione S-transferase omega-1 (Homo sapiens), P78417 | activity-based probe fluorescence polarization | AID 1974, 2009;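 active = inhibition above the campaign mean inhibition plus 3 SD, cut at about 35% in these data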
Target sequence (P78417 whole entry, looked up): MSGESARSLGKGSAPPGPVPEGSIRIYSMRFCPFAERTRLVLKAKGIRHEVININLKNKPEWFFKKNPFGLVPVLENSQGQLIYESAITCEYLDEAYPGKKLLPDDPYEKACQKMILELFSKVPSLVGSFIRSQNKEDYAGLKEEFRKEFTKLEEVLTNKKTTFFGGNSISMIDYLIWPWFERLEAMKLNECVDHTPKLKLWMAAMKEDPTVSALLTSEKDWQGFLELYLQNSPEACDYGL
UBC13 polyUb – UBC13 polyubiquitin chain formation inhibitors, primary screen, biochemical, TR-FRET, uHTS. actives 0.47% (n = 330,000). AID 485273, 2010. inhibition, % at 20 µM; in the data active = inhibition above about 45%, passing the limit was not always enough
Target sequence (P61088 whole entry, looked up): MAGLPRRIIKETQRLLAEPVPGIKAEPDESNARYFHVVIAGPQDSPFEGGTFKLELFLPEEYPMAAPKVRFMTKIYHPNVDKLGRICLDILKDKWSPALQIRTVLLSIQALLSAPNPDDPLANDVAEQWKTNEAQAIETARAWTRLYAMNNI
Rin1-Abl PPI inh – inhibitors of Rin1-Abl protein binding, primary screen, biochemical, TR-FRET. Tyrosine-protein kinase ABL1 (Homo sapiens) + Ras and Rab interactor 1 (Homo sapiens), …. inhibition, % at 7.35 µM. actives 0.4% (n = 360,000). AID 588664, 2011; in the data active = inhibition above about 5%, passing the limit was not always enough
PAD4 inh – human PAD4 inhibitors, primary screen, biochemical, fluorescence polarization, 1536-well format. Protein-arginine deiminase type-4 (Homo sapiens), Q9UM07. inhibition, % at 6.36 µM. actives 0.41% (n = 330,000). recombinant PAD4, RCA probe fluorescence polarization;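 active = percent inhibition above a cutoff equal to the mean of all tested compounds plus 3 SD, cut at about 15% in these data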
Apaf1 inhib – inhibitors of human Apaf-1 apoptosome, primary screen, biochemical, DEVD-Rh110 fluorescence, uHTS | Apoptotic protease-activating factor 1 (Homo sapiens), O14727 | reconstituted apoptosome caspase-3 activity | inhibition, % at 20 µM | actives 0.71% (n = 330,000) | AID 489030, 2010; active = inhibition of at least 40% at 20 µM
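System: Apoptosome proteins | Medium: Hepes pH 7.5 with detergent and BSA | Also added: Cytochrome c trigger plus (Z-DEVD)2-Rh110 caspase-3 substrate | Incubation: 30 min compound preincubation, 50 min activation, room temperature | Detection: Rhodamine 110 fluorescence at Ex 480/Em 540 nm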
SUMO HTRF inh – inhibitors of in vitro SUMOylation cascade, primary screen, biochemical, HTRF, uHTS; SUMO-conjugating enzyme UBC9 (Homo sapiens), P63279; actives 0.36% (n = 290,000); HTRF SUMOylation assay, SAE1/SAE2 + UBC9; inhibition, % at 35 µM; in the data active = inhibition above about 50%, passing the limit was not always enough
Target sequence (P63279 whole entry, looked up): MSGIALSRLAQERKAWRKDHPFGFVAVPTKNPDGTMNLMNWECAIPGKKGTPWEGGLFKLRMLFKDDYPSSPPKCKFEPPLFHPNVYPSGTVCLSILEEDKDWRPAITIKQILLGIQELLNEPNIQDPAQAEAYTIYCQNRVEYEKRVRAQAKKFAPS
Apaf-1 inh conf – Apaf-1 inhibitors, single-dose retest, confirmation, biochemical, fluorescence, DEVD-Rh110, 20 µM; actives 25% (n = 1,800); AID 504614, 2011; inhibition, % at 20 µM; reconstituted apoptosome, caspase-3 DEVD-Rh110 fluorescence; shares compounds with Apaf1 inhib;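 active = mean inhibition of at least 40% at 20 µM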
Rh110 interf inh – Rh110 fluorescence interference by putative Apaf-1 inhibitors, confirmation, artefact control for Apaf-1 inhibitor project, biochemical, 20 µM. shares compounds with Apaf1 inhib. 1,800 tested, under 10 active. activation (fluorescence interference), % at 20 µM. quenched caspase reaction. AID 504615, 2011;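 active = signal rise of 40% or more at 20 µM, treated as a fluorescence artifact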
Fluor interf inh – fluorescence interference of Apaf-1 inhibitor hits, dose response, artefact control for Apaf-1 inhibitor project; fluorescence interference counterscreen, Apaf-1 assay format; IC50, µM; AID 588538, 2011; shares compounds with Apaf1 inhib; 460 tested, under 10 active; call rule not given here
A number is an active result; n = inactive; u = inconclusive; x = no result given. Most compounds without a hit are left out; they make up all but 2.2% or so of the library.

SMILES | GSTO1 counter | UBC13 polyUb | Rin1-Abl PPI inh | PAD4 inh | Apaf1 inhib | SUMO HTRF inh | Apaf-1 inh conf | Rh110 interf inh | others
CCn1c(=O)c2cc(C(=O)N(C)c3cc(C)ccc3OC)sc2c2ccccc21 | n | n | n | n | 53.4 | n | n | n
O=C1C(NS(=O)(=O)c2cccs2)=C(N2CCN(c3ccccc3)CC2)C(=O)c2ccccc21 | n | n | n | n | 41 | n | n | n
COc1ccc(OC)c(CN2CCN(C(=O)c3cccc(S(=O)(=O)Nc4ccc(F)cc4)c3)CC2)c1 | x | x | n | x | x | x | x | x
CCOc1ccc(NC(=S)Nc2cccc3ccccc23)cc1 | n | n | n | n | 66 | n | n | n
CC(=O)Nc1cn(-c2ccccc2)nc1-c1ccccc1 | n | n | n | n | n | n | x | x
S=C(Nc1cccnc1)Nc1cccc2cnccc12 | n | n | n | n | 86 | 97 | n | n
CCCOc1cc2c(C#N)c(N3CCCC3)nc(N)c2c(N)n1 | n | n | n | n | 97.6 | x | 73.5 | n | Fluor interf inh=n
Cc1csc(NC(=O)C(C)Oc2ccc(Cl)cc2C)n1 (configuration not stated) | x | n | n | n | n | x | x | x
CCOC(=O)c1[nH]c(=O)c2ccccc2c1O | n | n | n | n | 75 | n | n | n
N#Cc1c(N)n(CCNC(=O)c2cccs2)c2nc3ccccc3nc12 | n | n | n | n | 90 | n | n | n
CC(C)(C)c1ccc(C(O)c2ncc(-c3cccc(F)c3)[nH]2)cc1 (configuration not stated) | x | x | n | x | x | x | x | x
Cc1ccc(-c2nc3ccc(C(=O)O)cc3nc2-c2ccc(C)cc2)cc1 | n | n | n | n | n | n | x | x
CCCn1c(=O)c2c(ncn2C)n(CCC)c1=O | n | n | n | n | n | x | x | x
CCCCNc1c(-c2ccc(OC)c(Sc3ccc(OC)cc3)c2)nc2cnccn12 | x | n | n | n | 43 | x | n | n
COc1cc(NC(C)CCCN)c2ncccc2c1Oc1ccccc1 (configuration not stated) | n | n | n | n | 70 | n | n | n
COCCC1CCCCN1C(=O)c1cc(COc2cccc(C(C)=O)c2)on1 (configuration not stated) | n | n | n | n | n | n | x | x
C=CCn1c(SCC(=O)Nc2sccc2C(N)=O)nc2sc(CC)cc2c1=O | n | n | n | n | 42 | n | n | n
CCCCNc1c(-c2ccc(SC(C)CC)cc2)nc2cnccn12 (configuration not stated) | x | n | n | n | 60 | x | 46 | n | Fluor interf inh=n
C[C@@H]1CN([C@H](C)CO)C(=O)CCCn2nncc2CO[C@H]1CN(C)S(C)(=O)=O | x | x | n | x | x | x | x | x
CCOc1ccc(NC(=O)CN(C)C(=O)CN2C(=O)C3CCCCC3C2=O)cc1OCC (configuration not stated) | x | n | n | n | n | x | x | x
CN(Cc1c(F)cccc1Cl)C(=O)CNC(=O)c1cccs1 | n | n | n | n | n | n | x | x
CN(C)CCNC(=O)c1ccc(COc2ccc(Cl)cc2Cl)cc1 | n | n | n | n | 46 | n | n | n
CN(C)c1ccc(NC(=O)C(=O)C2C(=O)Nc3ccccc32)cc1 (configuration not stated) | n | n | n | n | n | n | x | x
COc1ccc2c(c1OC)C(=O)OC2 | n | n | n | n | n | n | x | x
Cc1ccc(-c2nnc(CSc3nnc(COc4cccc5ccccc45)n3-c3ccccc3)o2)cc1 | n | n | n | n | 44 | n | 47 | n | Fluor interf inh=n
SMILES | GSTO1 counter | UBC13 polyUb | Rin1-Abl PPI inh | PAD4 inh | Apaf1 inhib | SUMO HTRF inh | Apaf-1 inh conf | Rh110 interf inh | others
CC(=O)Nc1ccc(S(=O)(=O)NC2=C(N3CCN(c4ccc(F)cc4)CC3)C(=O)c3ccccc3C2=O)cc1 | 57 | n | n | n | 64 | n | 64 | n | Fluor interf inh=n
Cc1ccc2nc(Cl)c(-c3ccccc3)cc2c1 | n | n | n | n | n | x | x | x
COc1ccccc1Nc1nc(NCc2ccco2)c2ccccc2n1 | n | n | n | n | n | n | x | x
C[C@H](CO)NC(=O)c1nc[nH]c1C(=O)N[C@H](C)c1ccccc1 | x | x | n | x | x | x | x | x
Cc1ccc(S(=O)(=O)NC2=C(N3CCN(c4ccccc4F)CC3)C(=O)c3ccccc3C2=O)cc1 | n | n | n | n | 76 | n | n | n
CCOC(=O)c1cnc2ccc(C)cc2c1Nc1ccc(N2CCOCC2)cc1 | n | n | n | n | 41 | n | n | n
COc1cc(O)c(C(C)=O)c(OC)c1 | x | x | n | x | x | x | x | x
CCOC(=O)c1cnn(-c2c(Cc3ccccc3)c(C)nc3c(-c4ccccc4)c(C)nn23)c1N | n | n | n | n | 62 | n | 55 | n | Fluor interf inh=n
COc1cc(C)c2c(c1C=O)Oc1c(c(C)c(O)c3c1C(O)OC3=O)OC2=O (configuration not stated) | n | n | n | n | 56 | n | n | n
CCOC(=O)c1cc2cc3ccccc3cc2[nH]1 | n | n | n | n | 58.4 | n | n | n
C[C@@H]1CN([C@@H](C)CO)C(=O)CCCn2nncc2CO[C@@H]1CN(C)S(=O)(=O)c1ccc(C#N)cc1 | x | x | n | x | x | x | x | x
COC(=O)c1cc(=O)nc(NN=Cc2ccc(OC)cc2)s1 | x | x | n | x | x | x | x | x
CN(C)C=Nc1ccc2nc3c(cc2c1)[nH]c1ccccc13 | n | u | n | n | 46 | 50 | 44 | n | Fluor interf inh=n
CCOc1cc(/C=N/Nc2nnc(C)n2N)ccc1OC(C)=O | x | n | n | x | n | n | x | x
COc1ccc(S(=O)(=O)N2CCCCCC2)cc1C(=O)NCCc1ccccc1 | x | n | n | n | 47 | x | n | n
